High-throughput results: PubChem, several laboratories
In the library only some 1.8% were active in any assay of this set; here they are far more common.
TNF death inh = blocks TNF-alpha induced death of Jurkat FADD-/- cells. Jurkat FADD-/- TNF necroptosis rescue, ATP luminescence, 24 h; 0 = TNF only, 100 = no-TNF cells. activation (protection from cell death), % at 10 µM. 0.068% of 220,000 active;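 active = activation, meaning protection from cell death, of at least 50% relative to plate controls; inactive = activation below 50%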;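 note: necroptosis triggered by 40 ng/mL TNF-alpha added together with compound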
L929 necroptosis = blocks zVAD induced death of L929 cells | L929 zVAD necroptosis rescue, ATP luminescence, 24 h; with zVAD 60 µM | viability rescue, % at 10 µM | 0.38% of 220,000 active | AID 1377;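 active = activation, scaled between plate controls, above about 75%, limit read from the data; inactive = activation under that limit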;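 note: 0% = zVAD with DMSO and 100% = DMSO alone without zVAD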
Autophagy HCS = autophagy modulation, high-content screen. MEF GFP-LC3 puncta imaging; test concentration mostly 10 µM. AID 463193. 0.98% of 190,000 active. calls only at 10 µM (by protocol);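 active = percentage of spot-positive cells more than 3 SD above its plate mean, without a fluorescence outlier flag or 80% toxicity; inconclusive = no clear call, values can overlap the other calls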;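 note: spot-positive cell cutoff set from DMSO-treated cells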
Dynein cargo inh = dynein cargo transport inhibition; 0.47% of 220,000 active; z-score, hits read low; 3617.4 mouse cells, GR-EGFP nuclear translocation imaging; test concentration mostly 20 µM; stimulated with dexamethasone, 1 µM; active compounds read low; AID 1381;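 active = plate z-score of nuclear minus cytoplasmic receptor signal below a set negative limit, without overly bright fluorescence or cell loss, cut at about -3.5 in these data, passing the limit was not always enough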;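 note: z-score of nuclear minus cytoplasmic ring GR-EGFP intensity difference per well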
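Buffer or medium: tet-free medium with charcoal-stripped serum / Also added: dexamethasone agonist, 1.0 µM final, for 30 min / Timing: induction 48 h, compound 1 h, agonist 30 min / Measured by: high-content fluorescence imaging after fixation / Read-out: nuclear-to-cytoplasmic GR-EGFP distribution per well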
MDM2 E3 inh = blocks human Mdm2 ubiquitin ligase activity. cell-based MDM2 ubiquitination luciferase reporter, 2 h; 0 = plate control, 100 = twice control, blank-subtracted. signal enhancement, % at 5 µM. 0.11% of 210,000 active. Q00987;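 active = signal enhancement of 30% or more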;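 note: luminescence tracks abundance of the self-degrading MDM2-luciferase fusion protein; higher signal means inhibition of MDM2 E3 ligase activity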
Target sequence (Q00987 whole entry, looked up, the tested form may be a part): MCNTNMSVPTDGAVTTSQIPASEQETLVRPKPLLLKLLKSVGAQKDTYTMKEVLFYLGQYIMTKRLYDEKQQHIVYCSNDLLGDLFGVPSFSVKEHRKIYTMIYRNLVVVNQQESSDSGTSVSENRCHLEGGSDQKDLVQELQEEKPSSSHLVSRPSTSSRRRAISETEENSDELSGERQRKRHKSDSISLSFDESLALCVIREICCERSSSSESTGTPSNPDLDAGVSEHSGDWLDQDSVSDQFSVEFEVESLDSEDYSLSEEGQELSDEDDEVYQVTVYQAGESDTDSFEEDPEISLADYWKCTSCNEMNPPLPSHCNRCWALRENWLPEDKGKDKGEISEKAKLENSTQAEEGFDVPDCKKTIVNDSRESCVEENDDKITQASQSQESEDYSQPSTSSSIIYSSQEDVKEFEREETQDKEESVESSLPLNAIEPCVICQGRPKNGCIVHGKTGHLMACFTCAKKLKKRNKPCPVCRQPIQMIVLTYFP
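System: stable MDM2–luciferase fusion reporter cells / Input: 2000 cells seeded into each well / Schedule: 4 h settle plus 2 h compound, 37 °C / Compound: single-point 5 µM / Buffer or medium: cells held in DMEM / Benchmarks: control and blank well means / Evaluation: percent signal gain over controls, blank-subtracted / Measured by: luciferase luminescence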
Dynein confirm = dynein cargo transport inhibition, confirmation; 3617.4 GR-EGFP nuclear translocation imaging, dexamethasone-induced; calls only at 20 µM; shares compounds with Dynein cargo inh; 69% of 1,000 active;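 active = inhibition of receptor movement into the nucleus at or above a set limit in both runs, with normal cell brightness and cell count; inconclusive = limit reached in only one run, brightness and count normal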;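 note: dexamethasone at 1 µM final in well for 30 min; nuclear minus cytoplasmic GR-EGFP mean intensity difference in channel 2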
* marks the source's active call; other numbers are inactive results; i = inactive; u = inconclusive; x = no result given; + = active, no number.

SMILES	TNF death inh	L929 necroptosis	Autophagy HCS	Dynein cargo inh	MDM2 E3 inh	Dynein confirm
COc1cccc(/C=N/NC(=S)Nc2cccc(S(=O)(=O)N(C)C)c2)c1	0	0	x	-0.39	-7	x
O=C(Cn1nnc(-c2ccccc2)n1)Nc1ccc2c(c1)OCO2	1	0	i	-0.13	-9	x
Cc1nc(S/C(C(=O)O)=C2/C(=O)Nc3ccccc32)n[nH]1	1	0	x	-0.71	-15	x
CCOC(=O)/C(=N\Nc1ccccc1[N+](=O)[O-])c1csc(N)n1	-3	0	i	-0.69	-9	x
CCOc1ccc(-c2nnn(CC(=O)Nc3cc(OC)cc(OC)c3)n2)cc1OCC	1	4	i	-0.032	-16	x
CC1(C)C(=O)Nc2ccccc2N1C(=O)Cn1ncc(Cl)c(Cl)c1=O	-33	5	x	-6.3*	-4	+
CC(C)c1ccc(/C=C(/C#N)c2nnc(NC(=O)c3ccccc3)s2)cc1	3	2	i	1	-14	x
C=CCNc1sc(C(=O)c2ccccc2)c(N)c1C#N	0	0	i	0.65	-16	x
CS(=O)(=O)c1ncc(Cl)c(C(=O)Nc2ccc3ccccc3c2)n1	-3	4	i	-4.2*	-18	+
O=C(CCl)N(c1ccccc1)c1ccccc1	-16	64	i	-4.5*	-11	+
NC(=S)NNc1c(F)c(F)c(F)c(F)c1F	0	0	i	0.34	-5	x
CC(=O)Nc1ccc(SC[C@H](c2ccccc2)N2CCN(CCc3ccccc3)CCC2=O)cc1	-1	-1	x	-4.7*	13	i
CN(C)CCNC(=O)/C=C/c1cn(-c2ccccc2)nc1-c1cc2ccccc2oc1=O	-16	7	i	-0.21	-8	x
Cn1nccc1NS(=O)(=O)c1ccc(NC(=O)C(F)(F)F)cc1	-1	0	x	1.5	-10	x
O=C(Sc1ccccc1)c1cccc(Cn2cc(C(F)(F)F)ccc2=O)c1	-18	0	x	-3.9*	-14	+
CCOC(=O)c1c2ccc(OCC(=O)N/N=C/c3ccc(Cl)cc3)cc2n2ccccc12	0	0	+	-3.8	3	i
CSCC[C@H](NC(=O)C1=NN(c2c(F)c(F)cc(F)c2F)C(=O)CC1)c1nc2ccccc2[nH]1	1	0	x	-0.97	x	x
O=C(c1ccc(F)cc1)C(CN1CCOCC1)c1ccccc1 (stereo unspecified)	-17	38	i	-6.1*	10	+
Cc1ccc(C2=NOC(=O)/C2=C\c2ccc(C)o2)cc1	-16	0	x	-5.7*	4	+
O=C(NN1CCOCC1)c1cccc(COc2cccc(Br)c2)c1	1	2	i	0.0056	10	x
Cc1ccsc1/C=C/C1=Cc2c(sc(NC(=O)CSc3n[nH]c(N)n3)c2C#N)C(C)(C)C1	-23	1	i	-3.6*	-6	i
COc1ccccc1CNC(=O)CN(Cc1ccc(Cl)cc1)S(C)(=O)=O	0	0	i	-0.28	-10	x
O=c1c(Cc2c(F)cccc2Cl)c(O)ccn1C1CC1	9	1	i	-0.096	0	x
O=Cc1s/c(=N\S(=O)(=O)c2ccccc2)n(CCCCl)c1Cl	19	6	i	-5.7*	29	+
O=C(Nc1nccs1)c1cccc(NC(=O)C2CC2)c1	12	6	i	1.2	-9	x
SMILES	TNF death inh	L929 necroptosis	Autophagy HCS	Dynein cargo inh	MDM2 E3 inh	Dynein confirm
COC(=O)Cc1csc(Nc2ccc(F)c(Cl)c2)n1	4	2	i	0.67	-5	x
COCCCNC(=O)c1ccc2c3c(onc13)-c1ccccc1C2=O	-30	-3	x	-4.9*	-15	+
COC(=O)/C=C1\NC(=O)C(C)S1 (stereo unspecified)	0	3	i	0.57	2	x
Nc1cccc2c1C(=O)N(C(=O)/C=C/c1cccc(Br)c1)C2=O	-20	1	x	-4.9*	35*	+
C=CCNC(=O)c1ccc2c(=O)n(CCCN3CCCC3=O)c(=S)[nH]c2c1	0	1	i	-0.47	-14	x
Cc1c(-c2ccc(O)cc2)nc2nc(-c3ccccc3)c(-c3ccccc3)nn12	-6	-1	x	-5.3	-13	+
O=C(OCC(=O)N1CCN(C(=O)c2ccco2)CC1)c1cc(-c2ccc(F)cc2)nc2ccccc12	-8	0	i	-0.43	-35	x
CCCN(CCC)C(=O)c1cc([N+](=O)[O-])cc2c1-c1ccc([N+](=O)[O-])cc1C2=C(C#N)C#N	-31	1	x	-4.6*	6	+
C/C(=N\NC(=O)c1ccccc1Br)c1ccc(N2CCOCC2)cc1	1	32	i	0.16	-16	x
NC(=S)Nc1ncc(CCN2CCOCC2)c(-c2ccc(F)cc2)n1	-1	-1	i	1.4	-5	x
COc1ccc([N+](=O)[O-])c(S(=O)(=O)c2ccccc2)n1	-30	55	x	-5.5*	-10	+
O=C(CSc1nnc2c3ccccc3c3ccccc3c2n1)Nc1ccccc1F	-5	0	i	0.0039	-20	x
CN(C(=O)COC(=O)c1nc(Cl)c(Cl)c(Cl)c1Cl)C1CCS(=O)(=O)C1 (stereo unspecified)	6	43	i	-4.6*	-4	+
CC(c1ccccc1)N1CCN(C(=O)CCl)CC1 (stereo unspecified)	-7	0	i	-4.9*	-5	i
COc1ccc(C2C(C(=O)N3CCOCC3)CCC(=O)N2c2cc(OC)c(OC)c(OC)c2)cc1 (stereo unspecified)	-1	0	i	2.9	-9	x
CC(C)(C)C(=O)/C=c1\s/c(=C\c2ccc(-c3ccc([N+](=O)[O-])cc3)o2)c(=O)n1CC(=O)NC(N)=O	-7	2	x	-8*	-22	+
Cn1cc(Br)c(C(=O)Nc2sc3c(c2C#N)CCC3)n1	0	0	x	0.65	-19	x
COc1c(Cl)cc(Cl)cc1/C=C/C(=O)c1ccc(NC(=O)c2cccs2)cc1	-5	2	i	-3.4	10	x
Cc1cc(C)c(C)c(S(=O)(=O)ON2C(=O)c3ccccc3C2=O)c1C	-4	0	i	-4.3*	-8	+
Cc1ccccc1C(=O)Nc1nnc(SC(C)C)s1	1	1	i	-1.3	3	x
O=[N+]([O-])c1ccc(C=Nc2ccc(Cl)c([N+](=O)[O-])c2)s1	-17	7	i	-5.6*	10	+
Cc1cc(C)nc(SCCC(=O)Nc2ccccc2Cl)n1	4	0	i	1.3	-8	x
CCOc1ccccc1NC(=O)CN(c1ccc(OC)cc1OC)S(=O)(=O)c1ccccc1[N+](=O)[O-]	-2	0	i	-0.073	-13	x
